The source of these data is ChEMBL document CHEMBL4400536, “Design and synthesis of aminothiazole based Hepatitis B Virus (HBV) capsid inhibitors” (Eur J Med Chem, 2019).

The structures appear in SMILES notation. Activity calls are given as the source filed them. No cut-off for these calls is given here.

Data set [1] concerns the target Core antigen (Hepatitis B virus) (UniProt Q03732). Description: Inhibition of GFP-fused Hepatitis B Virus capsid expressed in HEK293T cells at 50 uM after 48 hrs relative to control. It is filed as cell-based. The essentials: (§1)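 BiFC assay: HBc fused to Venus fragments VN (1–154) and VC (155–239) were co-transfected into 293T cells, then compounds were added. The dose series used 0, 0.5, 5 and 50 μM; SAR used 50 μM as percent inhibition. After 48 h, reconstituted fluorescence was read as mean fluorescent intensity on a plate reader, with fluorescence microscopy images.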

For data set [2], the system named is Hepatitis B virus. Description: Antiviral activity against Hepatitis B virus infected in human HepG2.2.15 cells assessed as inhibition of viral replication after 7 days by RT-PCR analysis. It is filed as functional, organism-based. Conditions: for IC50: HepG2.2.15, 168 h.
Data set [3] is described as follows: Cytotoxicity against human HepG2.2.15 cells. It is filed as cell-based, HepG2 2.2.15.
Data set [4] can be described thus: Renal toxicity in BALB/c mouse assessed as effect on BUN levels at 500 to 1000 mg/kg, ip measured on day 14. Particulars: in vivo. It is filed as organism-based. The essentials: (§2)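 Male Balb/c mice, 5 animals, given a single intraperitoneal injection at 0, 500 or 1000 mg/kg. Body weight followed for two weeks. On day 14, blood was taken for hepatic and renal function (AST, ALT, BUN, creatinine). Heart, liver, lung, spleen and kidney were sectioned, HE-stained and examined.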

Data set [5] deals with Core antigen (Hepatitis B virus) (UniProt Q03732). Nature of the data set: Inhibition of aggregation of HBV capsid (1 to 149 residues) expressed in Escherichia coli assessed as induction of abnormal capsid morphology at 0.2 to 50 uM by TEM analysis. In outline: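 His-tagged Cp149 was expressed in E. coli (IPTG 1 mM), Ni-affinity purified and kept in PBS. Cp149 (10 μM) in 50 mM HEPES pH 7.5 was preincubated 1 h with compound (0.2–50 μM) or DMSO. Assembly was started with NaCl to 50 mM and equilibrated 60 h at 23 °C. Grids were stained with 2% uranyl acetate and viewed by TEM.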
Core antigen (Hepatitis B virus), sequence (Q03732 as listed by the source): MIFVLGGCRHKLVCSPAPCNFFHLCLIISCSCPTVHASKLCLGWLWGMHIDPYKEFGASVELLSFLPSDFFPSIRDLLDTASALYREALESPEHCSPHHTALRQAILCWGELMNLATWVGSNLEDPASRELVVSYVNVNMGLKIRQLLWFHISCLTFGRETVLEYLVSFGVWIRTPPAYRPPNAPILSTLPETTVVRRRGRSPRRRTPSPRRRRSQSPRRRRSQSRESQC

Data set [6] has the same target. Description: Inhibition of dimerization of HA-tagged Hepatitis B Virus capsid (HBVcAg-N1-154) expressed in HEK293T cells at 50 to 100 uM after 48 hrs by Western blot analysis. Type of data set: cell-based. The essentials:
(§3)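 HEK293T cells were transfected with HBc-VN-HA or HBc-VC-FLAG and treated with DMSO, 50 or 100 μM compound. After 48 h, lysates were western blotted with anti-HA, anti-FLAG and anti-GAPDH.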
In general terms: Immunoblotting shows a protein as a band on a membrane.

Data set [7] in a line: Acute toxicity in BALB/c mouse assessed as effect on heart at 500 to 1000 mg/kg, ip measured on day 14 by hematoxylin and eosin staining based assay. Particulars: in vivo. Type of data set: organism-based. In outline:
as §2

Data set [8] can be described thus: Acute toxicity in BALB/c mouse assessed as effect on liver at 500 to 1000 mg/kg, ip measured on day 14 by hematoxylin and eosin staining based assay. It is filed as organism-based. Particulars: in vivo. In outline: as §2
The nature of data set [9]: Acute toxicity in BALB/c mouse assessed as effect on body weight at 500 to 1000 mg/kg, ip measured after 2 weeks. Type of data set: organism-based. Conditions: in vivo, 336 h. In outline: as §2
A short description of data set [10]: Hepatic toxicity in BALB/c mouse assessed as effect on AST levels at 500 to 1000 mg/kg, ip measured on day 14. It is filed as organism-based. Particulars: in vivo. In outline:
as §2

Data set [11] concerns the target Core antigen (Hepatitis B virus) (UniProt Q03732). Nature of the data set: Inhibition of dimerization of HA-tagged Hepatitis B Virus capsid (HBVcAg-N1-154) expressed in HEK293T cells at 50 to 100 uM after 48 hrs by co-immunoprecipitation assay. It is filed as cell-based. The essentials: (§4)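 HEK293T cells were co-transfected with HBc-VN-HA and HBc-VC-FLAG, then treated with DMSO or compound. After 48 h, lysates were co-immunoprecipitated with anti-HA beads and analysed by immunoblot.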

For data set [12] the target is unchanged. Nature of the data set: Inhibition of dimerization of HA-tagged Hepatitis B Virus capsid (HBVcAg-C155-239) expressed in HEK293T cells at 50 to 100 uM after 48 hrs by Western blot analysis. It is filed as cell-based. The essentials:
as §3

Data set [13] in a line: Acute toxicity in BALB/c mouse assessed as effect on spleen at 500 to 1000 mg/kg, ip measured on day 14 by hematoxylin and eosin staining based assay. It is filed as organism-based. Conditions: in vivo. The essentials: as §2
Data set [14] concerns the target Core antigen (Hepatitis B virus) (UniProt Q03732). Nature of the data set: Inhibition of GFP-fused Hepatitis B Virus capsid (HBVcAg-GFP-N1-154) expressed in HEK293T cells assessed as reduction in capsid assembly after 48 hrs by fluorescence microscopic analysis. Type of data set: cell-based. The essentials: as §1
Data set [15] concerns Hepatitis B virus. Nature of the data set: Antiviral activity against Hepatitis B virus infected in BALB/c mouse injected with replication-competent HBV DNA plasmid HBV-1.2mer assessed as reduction in viral DNA replication at 30 mg/kg, iv measured after 2 weeks by RT-PCR analysis. Type of data set: functional, organism-based. The essentials:
(§5)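 BALB/c transgenic mice carrying the replication-competent HBV-1.2mer plasmid were bled at day 0 for HBV DNA copies and randomly split into two groups of 3 males. Each group got 30 mg/kg compound or DMSO by tail vein, every 2 days, for 2 weeks. Blood was then collected. HBV DNA was measured by real-time PCR and HBsAg by ELISA.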

Data set [16] relates to Hepatitis B virus. Description: Antiviral activity against Hepatitis B virus infected in BALB/c mouse injected with replication-competent HBV DNA plasmid HBV-1.2mer assessed as reduction in HBsAg replication at 30 mg/kg, iv measured after 2 weeks by ELISA. Type of data set: functional, organism-based. The essentials:
as §5
For orientation: In an ELISA, binding on a coated surface is turned into a signal by an enzyme label.

Data set [17] in a line: Acute toxicity in BALB/c mouse assessed as effect on lung at 500 to 1000 mg/kg, ip measured on day 14 by hematoxylin and eosin staining based assay. It is filed as organism-based. Particulars: in vivo. The essentials: as §2
Data set [18] can be described thus: Renal toxicity in BALB/c mouse assessed as effect on CRE levels at 500 to 1000 mg/kg, ip measured on day 14. It is filed as organism-based. Particulars: in vivo. In outline:
as §2

Data set [19] is described as follows: Hepatic toxicity in BALB/c mouse assessed as effect on ALT levels at 500 to 1000 mg/kg, ip measured on day 14. It is filed as organism-based. Conditions: in vivo. In outline: as §2
Data set [20] concerns Hepatitis B virus. Nature of the data set: Antiviral activity against Hepatitis B virus infected in human […] assessed as reduction in viral DNA replication at 30 mg/kg dosed orthotopically every 3 days for 4 weeks by RT-PCR analysis. It is filed as functional, organism-based.
Data set [21] concerns the target Core antigen (Hepatitis B virus) (UniProt Q03732). Nature of the data set: Inhibition of GFP-fused Hepatitis B Virus capsid (HBVcAg-VFP-C155-239) expressed in HEK293T cells assessed as reduction in capsid assembly after 48 hrs by fluorescence microscopic analysis. Type of data set: cell-based. The essentials:
as §1

For data set [22] the target is unchanged. Description: Inhibition of dimerization of HA-tagged Hepatitis B Virus capsid (HBVcAg-C155-239) expressed in HEK293T cells at 50 to 100 uM after 48 hrs by co-immunoprecipitation assay. It is filed as cell-based. The essentials:
as §4

Data set [23] is described as follows: Acute toxicity in BALB/c mouse assessed as effect on kidney at 500 to 1000 mg/kg, ip measured on day 14 by hematoxylin and eosin staining based assay. Type of data set: organism-based. Conditions: in vivo. In outline: as §2

For the compound `O=S(=O)(Nc1ncc(C(Oc2ccc3cc(Br)ccc3c2)c2ccc(Cl)cc2)s1)c1ccccc1` (stereo not drawn), the inhibition in [1] was found to be 63%. For the same compound, the IC50 with Hepatitis B virus [2] was determined as 2.32 µM. In data set [3], this compound registered a CC50 greater than 50 µM.
`COc1ccc(C(=O)Nc2ncc(C(Nc3cccc4ccccc34)c3ccc(Cl)cc3)s2)cc1` (stereo not drawn) showed an inhibition in data set [1] of 69%. The IC50 with Hepatitis B virus [2] stood at 6.85 µM. In addition, in data set [3], the CC50 is greater than 50 µM.
With `O=S(=O)(Nc1ncc(C(Oc2ccc3cc(Br)ccc3c2)c2ccc(Cl)cc2)s1)c1cccc2cccnc12` (stereo not drawn), the Activity entry in [4], in data set [7], in data set [8], in data set [9], in [10] and in [13] was “Non-Toxic” in each case. Further, the Activity result in data set [17], in data set [18], in data set [19] and in [23] was “Non-Toxic” in each case. Besides, the inhibition entry in [5], in data set [6], in data set [11], in data set [12] and in data set [22] was “Active” in each case. In addition, the inhibition entry in [14] was “Dose-dependent effect”; in data set [1], 63%; in [21] it was “Dose-dependent effect”; in the data set with Hepatitis B virus [2], “Dose-dependent effect”. Further, the result in the data set on Hepatitis B virus [15], in the data set with Hepatitis B virus [16] and in the data set with Hepatitis B virus [20] was Active. Moreover, the IC50 in the data set with Hepatitis B virus [2] was 0.183 µM. In data set [3], this compound showed a CC50 greater than 50 µM.
For `O=C(Nc1ncc(C(Oc2ccc3cc(Br)ccc3c2)c2ccc(Cl)cc2)s1)c1ccc(F)cc1Br` (stereo not drawn), in data set [1], the inhibition was 65%. In addition, the IC50 in the data set with Hepatitis B virus [2] amounted to 3.55 µM. The compound also yielded a CC50 in data set [3] greater than 50 µM.

Broadly, the inhibition is the percentage by which the read-out fell short of the control. The IC50 is the concentration that gives 50% inhibition. In general, CC50 refers to the concentration at which the toxic effect on the cells reaches its halfway point.
